What was measured:
[1] = tested on: Receptor-type tyrosine-protein kinase FLT3 (Homo sapiens), P36888 [UNDEFINED MUTATION]; assay: Inhibition of FLT3 ITD mutant (unknown origin) using TAMRA-Src- tide as substrate at 12.5 uM after 1 hr by fluorescence polarization assay relative to control
How it was run: (§1)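 FLT3-ITD kinase inhibition by fluorescence polarization IMAP assay; each compound tested at 12.5 and 1.25 μM; percent inhibition, average of two parallel measurements.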

[2] = tested on: Receptor-type tyrosine-protein kinase FLT3 (Homo sapiens), P36888 [UNDEFINED MUTATION]; assay: Inhibition of FLT3 ITD mutant (unknown origin) using TAMRA-Src- tide as substrate at 1.25 uM after 1 hr by fluorescence polarization assay relative to control; how it was run: as §1
MV4-11 = assay: Antiproliferative activity against human MV4-11 cells after 72 hrs by Celltiter-Glo luminescent cell viability assay; type: functional, cell-based; settings: MV4-11, 72 h
How it was run: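 MV4-11 leukaemia cells, 72 h proliferation assay, luminescence read-out; IC50 determined from concentration–response.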

Sequence of Receptor-type tyrosine-protein kinase FLT3 (Homo sapiens), P36888 [UNDEFINED MUTATION] (P36888 whole entry, looked up, stated change not applied): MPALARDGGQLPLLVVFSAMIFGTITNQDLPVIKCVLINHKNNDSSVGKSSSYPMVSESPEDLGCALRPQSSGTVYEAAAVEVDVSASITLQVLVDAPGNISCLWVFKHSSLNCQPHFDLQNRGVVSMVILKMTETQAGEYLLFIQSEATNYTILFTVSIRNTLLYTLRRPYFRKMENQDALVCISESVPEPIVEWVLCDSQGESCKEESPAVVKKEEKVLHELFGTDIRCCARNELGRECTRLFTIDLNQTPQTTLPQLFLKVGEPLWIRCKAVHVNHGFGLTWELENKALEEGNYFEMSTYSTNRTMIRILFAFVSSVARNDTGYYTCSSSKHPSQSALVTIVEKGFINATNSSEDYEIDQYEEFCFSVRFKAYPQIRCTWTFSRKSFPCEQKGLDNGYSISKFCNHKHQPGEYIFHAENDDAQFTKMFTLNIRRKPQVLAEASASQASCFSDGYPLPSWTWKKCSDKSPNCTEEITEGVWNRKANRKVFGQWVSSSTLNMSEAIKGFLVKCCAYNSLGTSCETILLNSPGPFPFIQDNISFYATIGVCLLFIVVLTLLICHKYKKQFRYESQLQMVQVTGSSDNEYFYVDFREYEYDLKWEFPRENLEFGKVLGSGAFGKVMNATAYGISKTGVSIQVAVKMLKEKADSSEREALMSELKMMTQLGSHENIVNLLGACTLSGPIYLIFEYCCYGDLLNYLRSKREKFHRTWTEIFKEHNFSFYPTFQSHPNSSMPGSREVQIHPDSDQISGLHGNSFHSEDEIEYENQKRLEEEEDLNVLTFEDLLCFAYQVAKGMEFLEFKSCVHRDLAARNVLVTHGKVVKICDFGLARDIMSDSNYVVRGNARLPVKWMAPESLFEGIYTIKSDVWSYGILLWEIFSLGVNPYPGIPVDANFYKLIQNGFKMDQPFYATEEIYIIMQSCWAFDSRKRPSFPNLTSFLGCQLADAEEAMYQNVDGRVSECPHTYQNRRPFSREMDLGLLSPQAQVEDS

SMILES: CCOC(=O)c1c(C)[nH]c(/C=C2\C(=O)Nc3ccc(C(=O)N[C@H](Cc4ccccc4)C(=O)O)cc32)c1C
- inhibition [1]: 96.2%
- inhibition [2]: 47%

SMILES: COC(=O)CC[C@H](NC(=O)c1c(C)[nH]c(/C=C2\C(=O)Nc3ccc(C(=O)N[C@H](CCC(=O)OC)C(=O)OC)cc32)c1C)C(=O)OC
- inhibition [1]: 70.3%
- inhibition [2]: 80.4%

SMILES: COC(=O)CC[C@@H](NC(=O)c1ccc2c(c1)/C(=C/c1[nH]c(C)c(C(=O)N[C@H](Cc3ccccc3)C(=O)OC)c1C)C(=O)N2)C(=O)OC
- IC50 (MV4-11): 10.3 µM
- inhibition [1]: 32.8%
- inhibition [2]: 12.1%

SMILES: COC(=O)CC[C@H](NC(=O)c1c(C)[nH]c(/C=C2\C(=O)Nc3ccc(C(=O)N[C@H](Cc4ccccc4)C(=O)OC)cc32)c1C)C(=O)OC
- IC50 (MV4-11): 3.2 µM
- inhibition [1]: 88.4%
- inhibition [2]: 35.3%

SMILES: Cc1[nH]c(/C=C2\C(=O)Nc3ccc(C(=O)N[C@@H](Cc4ccccc4)C(=O)O)cc32)c(C)c1C(=O)N[C@H](Cc1ccccc1)C(=O)O
- inhibition [1]: > 100%
- inhibition [2]: 104%

SMILES: COC(=O)[C@H](Cc1ccccc1)NC(=O)c1ccc2c(c1)/C(=C/c1[nH]c(C)c(C(=O)N[C@H](Cc3ccccc3)C(=O)O)c1C)C(=O)N2
- IC50 (MV4-11): 18.1 µM
- inhibition [1]: > 100%
- inhibition [2]: 89.6%

SMILES: COC(=O)[C@H](Cc1ccccc1)NC(=O)c1c(C)[nH]c(/C=C2\C(=O)Nc3ccc(C(=O)N[C@H](Cc4ccccc4)C(=O)O)cc32)c1C
- inhibition [1]: 94.8%
- inhibition [2]: 18.6%

SMILES: COC(=O)[C@@H](Cc1ccccc1)NC(=O)c1c(C)[nH]c(/C=C2\C(=O)Nc3ccc(C(=O)N[C@H](Cc4ccccc4)C(=O)O)cc32)c1C
- inhibition [1]: > 100%
- inhibition [2]: 66.4%

SMILES: COC(=O)[C@H](Cc1ccccc1)NC(=O)c1c(C)[nH]c(/C=C2\C(=O)Nc3ccc(C(=O)N[C@H](Cc4ccccc4)C(=O)OC)cc32)c1C
- IC50 (MV4-11): 2.5 µM
- inhibition [1]: 70.3%
- inhibition [2]: 29%

SMILES: COC(=O)CC[C@@H](NC(=O)c1ccc2c(c1)/C(=C/c1[nH]c(C)c(C(=O)N[C@@H](Cc3ccccc3)C(=O)O)c1C)C(=O)N2)C(=O)OC
- inhibition [1]: > 100%
- inhibition [2]: 67.7%

SMILES: COC(=O)[C@@H](Cc1ccccc1)NC(=O)c1ccc2c(c1)/C(=C/c1[nH]c(C)c(C(=O)N[C@H](Cc3ccccc3)C(=O)OC)c1C)C(=O)N2
- IC50 (MV4-11): 2.9 µM
- inhibition [1]: 85.8%
- inhibition [2]: 35.4%

SMILES: COC(=O)CC[C@@H](NC(=O)c1ccc2c(c1)/C(=C/c1[nH]c(C)c(C(=O)N[C@@H](Cc3ccccc3)C(=O)OC)c1C)C(=O)N2)C(=O)OC
- IC50 (MV4-11): 16.8 µM
- inhibition [1]: 49.6%
- inhibition [2]: 8.2%

SMILES: COC(=O)CC[C@@H](NC(=O)c1c(C)[nH]c(/C=C2\C(=O)Nc3ccc(C(=O)N[C@H](Cc4ccccc4)C(=O)O)cc32)c1C)C(=O)OC
- inhibition [1]: > 100%
- inhibition [2]: 39.2%

SMILES: COC(=O)[C@@H](Cc1ccccc1)NC(=O)c1ccc2c(c1)/C(=C/c1[nH]c(C)c(C(=O)O)c1C)C(=O)N2
- IC50 (MV4-11): 0.6 µM
- inhibition [1]: 27.5%
- inhibition [2]: 76.7%

SMILES: COC(=O)[C@H](Cc1ccccc1)NC(=O)c1ccc2c(c1)/C(=C/c1[nH]c(C)c(C(=O)N[C@H](Cc3ccccc3)C(=O)OC)c1C)C(=O)N2
- IC50 (MV4-11): 3.3 µM
- inhibition [1]: 67.7%
- inhibition [2]: 35.4%

SMILES: COC(=O)c1ccc2c(c1)/C(=C/c1[nH]c(C)c(C(=O)N[C@H](Cc3ccccc3)C(=O)OC)c1C)C(=O)N2
- IC50 (MV4-11): 0.3 µM
- inhibition [1]: 80.6%
- inhibition [2]: 47%

SMILES: COC(=O)[C@@H](Cc1ccccc1)NC(=O)c1c(C)[nH]c(/C=C2\C(=O)Nc3ccc(C(=O)N[C@@H](Cc4ccccc4)C(=O)O)cc32)c1C
- inhibition [1]: > 100%
- inhibition [2]: 93.5%

SMILES: COC(=O)[C@@H](Cc1ccccc1)NC(=O)c1ccc2c(c1)/C(=C/c1[nH]c(C)c(C(=O)N[C@H](Cc3ccccc3)C(=O)O)c1C)C(=O)N2
- IC50 (MV4-11): 19.7 µM
- inhibition [1]: > 100%
- inhibition [2]: 28.9%

SMILES: Cc1[nH]c(/C=C2\C(=O)Nc3ccc(C(=O)N[C@H](Cc4ccccc4)C(=O)O)cc32)c(C)c1C(=O)O
- inhibition [1]: > 100%
- inhibition [2]: 87.1%

SMILES: COC(=O)CC[C@H](NC(=O)c1ccc2c(c1)/C(=C/c1[nH]c(C)c(C(=O)N[C@H](Cc3ccccc3)C(=O)O)c1C)C(=O)N2)C(=O)OC
- inhibition [1]: > 100%
- inhibition [2]: 70.3%

SMILES: COC(=O)CC[C@H](NC(=O)c1ccc2c(c1)/C(=C/c1[nH]c(C)c(C(=O)N[C@H](Cc3ccccc3)C(=O)OC)c1C)C(=O)N2)C(=O)OC
- IC50 (MV4-11): > 30 µM
- inhibition [1]: 78%
- inhibition [2]: 31.5%

SMILES: COC(=O)CC[C@@H](NC(=O)c1ccc2c(c1)/C(=C/c1[nH]c(C)c(C(=O)N[C@H](Cc3ccccc3)C(=O)O)c1C)C(=O)N2)C(=O)OC
- inhibition [1]: > 100%
- inhibition [2]: 73%

SMILES: Cc1[nH]c(/C=C2\C(=O)Nc3ccc(C(=O)N[C@H](Cc4ccccc4)C(=O)O)cc32)c(C)c1C(=O)N[C@H](Cc1ccccc1)C(=O)O
- inhibition [1]: > 100%
- inhibition [2]: 76.8%

SMILES: CCOC(=O)c1c(C)[nH]c(/C=C2\C(=O)Nc3ccc(C(=O)N[C@H](Cc4ccccc4)C(=O)OC)cc32)c1C
- IC50 (MV4-11): 1.3 µM
- inhibition [1]: 92.2%
- inhibition [2]: 61.3%

SMILES: COC(=O)CC[C@@H](NC(=O)c1c(C)[nH]c(/C=C2\C(=O)Nc3ccc(C(=O)O)cc32)c1C)C(=O)OC
- inhibition [1]: > 100%
- inhibition [2]: 93.5%

SMILES: COC(=O)CC[C@@H](NC(=O)c1c(C)[nH]c(/C=C2\C(=O)Nc3ccc(C(=O)OC)cc32)c1C)C(=O)OC
- IC50 (MV4-11): 1.3 µM
- inhibition [1]: 93.5%
- inhibition [2]: 88.3%

SMILES: COC(=O)CC[C@H](NC(=O)c1ccc2c(c1)/C(=C/c1[nH]c(C)c(C(=O)N[C@H](CCC(=O)OC)C(=O)OC)c1C)C(=O)N2)C(=O)OC
- inhibition [1]: 81.9%
- inhibition [2]: 43.2%

SMILES: CCOC(=O)c1c(C)[nH]c(/C=C2\C(=O)Nc3ccc(C(=O)N[C@H](CCC(=O)OC)C(=O)OC)cc32)c1C
- inhibition [1]: 79.3%
- inhibition [2]: 3.1%

SMILES: COC(=O)CC[C@@H](NC(=O)c1c(C)[nH]c(/C=C2\C(=O)Nc3ccc(C(=O)N[C@H](Cc4ccccc4)C(=O)OC)cc32)c1C)C(=O)OC
- IC50 (MV4-11): 1.6 µM
- inhibition [1]: 63.8%
- inhibition [2]: 37.9%

SMILES: Cc1[nH]c(/C=C2\C(=O)Nc3ccc(C(=O)O)cc32)c(C)c1C(=O)N[C@H](Cc1ccccc1)C(=O)O
- inhibition [1]: > 100%
- inhibition [2]: 87%

SMILES: COC(=O)CC[C@@H](NC(=O)c1c(C)[nH]c(/C=C2\C(=O)Nc3ccc(C(=O)N[C@@H](Cc4ccccc4)C(=O)O)cc32)c1C)C(=O)OC
- inhibition [1]: > 100%
- inhibition [2]: 90.9%

SMILES: COC(=O)[C@@H](Cc1ccccc1)NC(=O)c1c(C)[nH]c(/C=C2\C(=O)Nc3ccc(C(=O)O)cc32)c1C
- inhibition [1]: > 100%
- inhibition [2]: 97.4%

SMILES: COC(=O)c1ccc2c(c1)/C(=C/c1[nH]c(C)c(C(=O)N[C@H](Cc3ccccc3)C(=O)O)c1C)C(=O)N2
- IC50 (MV4-11): 3.9 µM
- inhibition [1]: > 100%
- inhibition [2]: 91%

SMILES: COC(=O)CC[C@@H](NC(=O)c1c(C)[nH]c(/C=C2\C(=O)Nc3ccc(C(=O)N[C@@H](Cc4ccccc4)C(=O)OC)cc32)c1C)C(=O)OC
- IC50 (MV4-11): 25.4 µM
- inhibition [1]: 94.8%
- inhibition [2]: 53.5%

From ChEMBL document CHEMBL4190404, “Synthesis and characterization of amino acid substituted sunitinib analogues for the treatment of AML” (Bioorg Med Chem Lett, 2018)
